These entries were drawn from the full list.
Apaf1 activ = activators of human Apaf-1 apoptosome, primary screen, biochemical, DEVD-Rh110 fluorescence, uHTS. hit rate 0.31% among 330,000. activity change, negative = activation, % at 20 µM. Apaf-1 apoptosome caspase-3 activation; hits give low values;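 active = activity change at or below -40% at 20 µM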
Target sequence (O14727 whole entry, looked up): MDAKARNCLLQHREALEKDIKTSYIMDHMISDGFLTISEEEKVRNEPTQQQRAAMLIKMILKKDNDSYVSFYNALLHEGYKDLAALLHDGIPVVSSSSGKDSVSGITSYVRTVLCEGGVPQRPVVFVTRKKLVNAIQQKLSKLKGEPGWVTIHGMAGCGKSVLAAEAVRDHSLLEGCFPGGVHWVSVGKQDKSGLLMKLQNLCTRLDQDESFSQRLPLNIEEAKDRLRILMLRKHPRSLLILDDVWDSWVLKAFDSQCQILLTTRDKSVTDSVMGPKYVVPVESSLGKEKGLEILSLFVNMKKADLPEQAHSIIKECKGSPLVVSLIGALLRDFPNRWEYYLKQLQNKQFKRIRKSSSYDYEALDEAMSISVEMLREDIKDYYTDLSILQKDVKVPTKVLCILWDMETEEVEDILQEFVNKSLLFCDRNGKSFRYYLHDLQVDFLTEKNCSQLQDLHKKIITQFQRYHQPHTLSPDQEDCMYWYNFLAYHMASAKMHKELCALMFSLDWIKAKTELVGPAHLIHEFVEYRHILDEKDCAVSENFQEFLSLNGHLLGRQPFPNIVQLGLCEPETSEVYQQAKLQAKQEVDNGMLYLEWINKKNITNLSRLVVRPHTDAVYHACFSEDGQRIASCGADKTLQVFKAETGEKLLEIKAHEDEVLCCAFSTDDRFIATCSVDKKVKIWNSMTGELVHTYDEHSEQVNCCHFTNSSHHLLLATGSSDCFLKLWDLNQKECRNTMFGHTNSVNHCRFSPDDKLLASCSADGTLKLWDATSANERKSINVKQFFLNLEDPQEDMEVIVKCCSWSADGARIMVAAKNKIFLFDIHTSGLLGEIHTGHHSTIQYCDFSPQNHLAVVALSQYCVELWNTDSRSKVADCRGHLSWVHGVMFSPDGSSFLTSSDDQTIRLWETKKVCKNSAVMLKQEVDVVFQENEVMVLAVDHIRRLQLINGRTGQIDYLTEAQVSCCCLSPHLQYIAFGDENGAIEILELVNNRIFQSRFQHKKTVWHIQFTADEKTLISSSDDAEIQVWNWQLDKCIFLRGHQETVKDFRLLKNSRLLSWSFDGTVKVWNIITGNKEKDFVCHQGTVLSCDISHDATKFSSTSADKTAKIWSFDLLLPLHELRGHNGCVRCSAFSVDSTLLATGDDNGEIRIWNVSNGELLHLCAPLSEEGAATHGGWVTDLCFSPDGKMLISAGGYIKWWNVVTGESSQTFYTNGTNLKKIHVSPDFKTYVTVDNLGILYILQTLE
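system = biochemical Apaf-1 apoptosome reconstitution | buffer or medium = 20 mM HEPES pH 7.5 with CHAPS, BSA | also added = dATP and cytochrome c as apoptosome triggers, (Z-DEVD)2-Rh110 substrate | incubation = 30 min compound preincubation and 50 min reaction, both room temperature | measured by = fluorescence, 540 nm emission, 480 nm excitation | read-out basis = Caspase-3 cleavage activity downstream of Apaf-1 activation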
Rh110 interf act = Rh110 fluorescence interference by putative Apaf-1 activators, confirmation, artefact control for Apaf-1 activator project, biochemical, 20 µM; shares compounds with Apaf1 activ; quenched caspase reaction, Ex480/Em540; fluorescence interference (activity change), % at 20 µM, hits read low; 980 tested, under 10 active; AID 504616, 2011;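 active = mean activity change at or below -40% when tested at 20 µM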
Apaf-1 act conf = Apaf-1 activators, single-dose retest, confirmation, biochemical, fluorescence, DEVD-Rh110, 20 µM | reconstituted apoptosome caspase-3 activity; hits give low values | activity change, negative = activation, % at 20 µM | shares compounds with Apaf1 activ | hit rate 5% among 980;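 active = mean activity change at or below -40%, meaning activation of 40% or more, at 20 µM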
Hits are given with their value; i = inactive; nt = not tested or not shown.

SMILES	Apaf1 activ	Rh110 interf act	Apaf-1 act conf
COCC(C)N1C(=O)Cc2c1nc(N)c1c(N)nc(N3CCN(c4ccccc4F)CC3)c(C#N)c21 (configuration not stated)	i	nt	nt
CN(C)CC/C=C1\c2ccccc2Sc2ccc(Cl)cc21	i	nt	nt
C#CCOCCOCCOCCNc1nc(N2CCN(C(=O)[C@H]([C@@H](C)CC)n3cc([C@@H](N)Cc4ccc(O)cc4)nn3)CC2)nc(N2CCN(C(=O)[C@H](Cc3cc4ccccc4[nH]3)n3cc([C@@H](N)CC(C)C)nn3)CC2)n1	i	nt	nt
CC(C)c1nc(SCC(=O)c2c[nH]c3ccccc23)n[nH]1	-41.2	i	i
COc1cc(/C=N/NC(=O)c2ccncc2)ccc1O	i	nt	nt
CCN(CC(=O)Nc1cc(S(=O)(=O)N2CCOCC2)ccc1Cl)Cc1ccccc1	i	nt	nt
O=C(COc1ccccc1)NCC(=O)NC1CCCCC1	-40	i	i
CCOc1ccc(OCCSc2ccc(S(=O)(=O)N3CCN(C)CC3)cn2)cc1	i	nt	nt
NC1=C(Br)C(=O)c2ccccc2C1=O	i	nt	nt
Cc1c(/C(O)=C2/C(=O)C(=O)N(CCN3CCOCC3)C2c2cccs2)cnn1-c1ccccc1 (configuration not stated)	-424	i	i
CC(C)NC1=C(Cl)C(=O)c2ccccc2C1=O	i	nt	nt
CC(=O)C1=C(C)OC2(O)c3ccccc3C(=O)C12O (configuration not stated)	i	nt	nt
O=c1[nH]c(=O)c2nc3c4ccccc4c4ccccc4c3nc2[nH]1	-42.7	i	i
O=C(C1CCCN(S(=O)(=O)c2cnc[nH]2)C1)N1CCN(Cc2ccccc2)CC1 (configuration not stated)	i	nt	nt
COc1cc(OC)cc(-c2sc3ccc(OC)cc3c2C#CC2(N)CCCCC2)c1	i	nt	nt
O=C1c2ccccc2C(O)N1Cc1cccs1 (configuration not stated)	-41	i	i
O=C(N/N=C/c1ccccn1)c1cccc(S(=O)(=O)N2CCCC2)c1	-587.4	i	i
Cn1cc([N+](=O)[O-])c(C(=O)NNC(=O)c2ccc([N+](=O)[O-])cc2Cl)n1	-161	i	i
CC(C)C[C@H]1CN=C(Nc2ccccc2)N1CC1CCC(C(C)(C)C)CC1 (some centres not stated)	i	nt	nt
COc1ccc(OC)c2c1cc(C(=O)N[C@H](C(=O)N1CCC[C@H]1C(=O)O)C(C)C)n2C	i	nt	nt
Cc1ncc([N+](=O)[O-])n1CCN1C(=O)c2ccccc2C1=O	-144	i	i
O=C(c1ccc(S(=O)(=O)N2CCCC2)cc1)N(c1ccc(F)cc1)C1C=CS(=O)(=O)C1 (configuration not stated)	-313.5	i	i
CCc1ccc(S(=O)(=O)/N=C2\C=CC(=O)c3ccccc32)cc1	i	nt	nt
Cc1ccc(-n2nc3ccc(N)cc3n2)cc1C	i	nt	nt
CC(C(=O)NC(=O)NC1CCCCC1)N(C)CC(=O)Nc1ccc(F)c(F)c1F (configuration not stated)	i	nt	nt
SMILES	Apaf1 activ	Rh110 interf act	Apaf-1 act conf
CC(C)CCC(C)N=Cc1c(O)n(Cc2ccccc2)c(=O)c2ccccc12 (configuration not stated)	i	nt	nt
CN(C)c1cc(Cl)c2nonc2c1N	i	nt	nt
Cc1nc2sccn2c(=O)c1CCN1CCC(=C(c2ccccc2)c2ccc(F)cc2)CC1	i	nt	nt
CCC(C)Sc1cccc(-c2nc3cc(C)ccn3c2NC2CCCCC2)c1 (configuration not stated)	i	nt	nt
O=C(O)c1cc(O)c2c(c1)[C@@H]([C@H]1c3cc(C(=O)O)cc(O)c3C(=O)c3c(O[C@@H]4O[C@H](CO)[C@@H](O)[C@H](O)[C@H]4O)cccc31)c1cccc(O[C@@H]3O[C@H](CO)[C@@H](O)[C@H](O)[C@H]3O)c1C2=O	i	nt	nt
CN1CCN(CC(=O)N2CCn3c4c(c5cc(C6CCCCC6)ccc53)CCCC42)CC1 (configuration not stated)	i	nt	nt
Oc1c(Br)cc(Br)cc1C=Nc1cccc2ncccc12	i	nt	nt
COc1ccc(C(=O)Nc2ccc(/C(C)=N/NC(=O)c3ccccc3O)cc2)cc1OC	-176.0	i	i
COc1ccc(NC(=O)c2ccc(-c3ccc(-c4noc(C)n4)cc3C)cc2)cc1N1CCN(C)CC1	i	nt	nt
O=C1C(=O)N(CCN2CCOCC2)C(c2ccccc2)/C1=C(\O)c1ccc2c(c1)OCCO2 (configuration not stated)	i	nt	nt
Cc1ccc(SCc2cc(-c3ccc(Cl)cc3)no2)cc1	i	nt	nt
Cc1cc2cc(CNC(=O)c3ccc(S(=O)(=O)N4CCCCC4)cc3)ccc2n1C	i	nt	nt
Cc1ccc(Cl)cc1NC1=C/C(=N\S(=O)(=O)c2cccs2)c2ccccc2C1=O	i	nt	nt
Cc1cccc(NC(=S)Nc2cccc3ccccc23)c1	i	nt	nt
COc1ccc(Cl)cc1C(=O)NNC(=O)COC(=O)c1ccc(Br)o1	-41	i	i
O=C1CSC(c2cccnc2)N1CC1CC1 (configuration not stated)	-112	i	i
CC(C)(C)c1ccc(C(O)CCCN2CCC(C(O)(c3ccccc3)c3ccccc3)CC2)cc1 (configuration not stated)	i	nt	nt
CC1=NN(c2ccc(S(=O)(=O)O)cc2C)C(=O)C1	i	nt	nt
O=C(Nc1ccc2c(c1)OCO2)[C@@H]1[C@@H]2C(=O)N(C3CCCCC3)C(=O)[C@@H]2C2c3ccccc3C=CN21 (some centres not stated)	i	nt	nt
C=CC(=O)Nc1ccc(N(C)c2ccnc(Nc3ccc(N4CCN(C)CC4)cc3)n2)cc1	i	nt	nt
O=C(/C=C/c1ccco1)c1ccc(NC(=O)C23CC4CC(CC(C4)C2)C3)cc1	i	nt	nt
O=C(COC(=O)c1cccc(Cl)c1)NCCN1C(=O)CSC1=O	-46.3	i	i
Cn1ccnc1C(O)c1ccc(OCc2ccccc2)cc1 (configuration not stated)	-355	i	i
COCCn1c(N)c(C(=O)OCc2ccccc2)c2nc3ccccc3nc21	i	nt	nt
CC(=O)Nc1ccc(C(=O)COC(=O)c2nc3nc(C)cc(C)n3n2)cc1	i	nt	nt
SMILES	Apaf1 activ	Rh110 interf act	Apaf-1 act conf
O=C(Nc1ccncc1NC(=O)c1cccc([N+](=O)[O-])c1)c1cccc([N+](=O)[O-])c1	-40	i	i
CCN(CC(=O)Nc1ccc2c(c1)OCCO2)S(=O)(=O)c1ccc(C)cc1	-77.8	i	i
O[C@@H](c1cc(C(F)(F)F)nc2c(C(F)(F)F)cccc12)[C@H]1CCCCN1	i	nt	nt
COc1ccc(-c2cnc(OC(C)(C)C)nc2OC(C)(C)C)cc1OC	-265	i	i
CCOC(=O)C1CCCN(C2CCN(Cc3nc(Cc4ccccc4)no3)CC2)C1 (configuration not stated)	-72.0	i	i
COc1ccc(C(CCN2CCCC(C)C2)c2c(OC)cc(OC)c3c(-c4ccccc4)cc(=O)oc23)cc1 (configuration not stated)	i	nt	nt
Nc1ccc2nc3c(c(Cl)c2c1)CCCC3	i	nt	nt
CC1=CC(C)(C)N2C(=O)C(=Nc3ccc(O)cc3)c3cccc1c32	i	nt	nt
N#Cc1c(N2CCCC2)nc(N)c2c(N)nc(N3CCCC3)cc12	i	nt	nt
CCc1nc2ccc(C(=O)N3CCN(c4ccccc4)CC3)cc2nc1CC	-505	i	i
CCOc1cccc(-c2cc(=O)[nH][nH]2)c1	i	nt	nt
Cn1/c(=N/NC(=O)c2ccccc2F)sc2ccccc21	-71.6	i	i
CCOC(=O)c1c2c(n(C)c1COC)C(=O)C(=O)c1ccc(Br)cc1-2	i	nt	nt
O=C(/C=C/c1ccc(-c2ccccc2[N+](=O)[O-])o1)c1ccc(Br)cc1	i	nt	nt
Cc1[nH][nH]c(=O)c1C(c1ccc(-c2cccc(C(=O)O)c2)o1)c1c(C)[nH][nH]c1=O	i	nt	nt

High-throughput results from PubChem.
